An excerpt weighted towards active compounds, which were near 3.7% of everything screened.
MPTP inh: permeability transition pore inhibition; isolated mouse mitochondria, Ca2+ swelling absorbance, 30 min; inhibition, % at 10 µM; actives 1.4% (n = 360,000);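 active = inhibition of 50% or more, scaled per plate between neutral and stimulator controls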;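 note: 0% = DMSO wells given calcium and 100% = 1 mM EGTA wells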
aDG glyco act: increases alpha dystroglycan glycosylation | Pro5-aDG cells, alpha-DG glycosylation AlphaScreen (IIH6); 0% Pro5, 100% B10-LARGE cell signal | activation, % at 10 µM | actives 0.22% (n = 360,000) | AID 624168;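 active = activation of at least 8% versus controls, or a plate z-score of at least 8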;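 note: Pro5 are CHO cells carrying HIG-tagged alpha-DG that lacks glycosylation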
GRIN3A LBD mod: modulators (binders) of human NR3A ligand-binding domain | NR3A LBD differential scanning fluorimetry, Tm shift; 0% = protein alone, 100% = glycine-bound protein | Tm shift relative to glycine control, % at 25 µM | actives 2.5% (n = 340,000);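 active = melting temperature shift of at least 10% of the positive control shift, at one fixed dose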
proCasp3 act: activators of human procaspase-3; AID 463141; activation, % at 8.5 µM; actives 0.11% (n = 330,000); recombinant procaspase-3 D3A, Ac-DEVD-pNA absorbance 405 nm;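 active = activation above the mean of all tested compounds plus 3 SD, cut at about 21% in these data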;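 note: 0% = DMSO alone and 100% = DMSO wells spiked with extra 5 µM PC-3 D3A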
Target sequence (P42574 whole entry D9A/D28A/D175A): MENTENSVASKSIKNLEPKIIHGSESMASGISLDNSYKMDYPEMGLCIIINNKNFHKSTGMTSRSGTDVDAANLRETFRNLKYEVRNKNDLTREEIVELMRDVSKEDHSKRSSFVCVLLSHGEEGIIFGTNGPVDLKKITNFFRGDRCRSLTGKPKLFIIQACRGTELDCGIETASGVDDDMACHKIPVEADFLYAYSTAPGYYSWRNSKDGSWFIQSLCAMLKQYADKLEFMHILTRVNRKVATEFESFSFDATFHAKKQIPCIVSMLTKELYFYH
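Assay system: Procaspase-3 D3A mutant, all three cleavage aspartates alanine. Buffer or medium: Zinc-free HEPES saline buffer with Triton X-100. Times: 1 h compound preincubation, 2 h substrate hydrolysis at 25 °C. Measured by: 405 nm absorbance of p-nitroaniline, reads at 0 and 120 min. Read-out basis: percent activation relative to control range. Replicates: singlicate.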
procasp7 counter: counter-screen: procaspase-7 (human) activation. AID 463210. P55210. actives 0.093% (n = 330,000). recombinant procaspase-7, Ac-DEVD-pNA absorbance 405 nm; D23A/D198A/D206A triple mutant, cannot self-cleave; scale: DMSO 0, 5 µM enzyme 100. activation, % at 8.5 µM;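 active = percent activation above the screen-wide mean plus 3 SD, cut at about 25% in these data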
Target sequence (P55210 whole entry D23A/D198A/D206A): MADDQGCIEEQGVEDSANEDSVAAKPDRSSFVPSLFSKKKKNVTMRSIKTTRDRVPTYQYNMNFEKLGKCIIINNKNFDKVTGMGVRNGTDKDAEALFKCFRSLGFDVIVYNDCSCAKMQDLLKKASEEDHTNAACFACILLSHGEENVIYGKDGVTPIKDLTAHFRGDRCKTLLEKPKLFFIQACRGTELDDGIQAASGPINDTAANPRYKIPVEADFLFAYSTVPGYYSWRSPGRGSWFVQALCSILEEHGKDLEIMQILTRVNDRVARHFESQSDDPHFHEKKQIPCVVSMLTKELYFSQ
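Material: Procaspase-7 triple mutant (PC-7 D3A) | Quantity: 2 µM procaspase-7 mutant as dispensed | Reagent: DEVD-pNA substrate | Times: 1 h preincubation, 2 h reaction | Technique: 405 nm absorbance of p-nitroaniline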
Rh123 counter: mitochondrial membrane potential, counter-screen; shares compounds with MPTP inh; isolated mitochondria, Rhodamine 123 fluorescence; inhibition, % at 10 µM; actives 78% (n = 5,000); in the data active = inhibition above about 22%;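 note: 0% = DMSO vehicle and 100% = positive control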
* = called active by the depositor; . = not tested or not shown; ! = a repeat was not active.

SMILES	MPTP inh	aDG glyco act	GRIN3A LBD mod	proCasp3 act	procasp7 counter	Rh123 counter
COc1ccc(NC(=O)C2Cc3c(-c4ccc5c(c4)OCO5)ccnc3O2)cc1OC (configuration not stated)	95.5*	1.5	.	.	.	89.0*
CCCOc1ccc(NC(=O)c2c(-c3ccccc3)noc2C)cc1	0.0	0.1	0.1	-2.6	4.2	.
CCCCc1ccc(-n2nnnc2SCC(=O)Nc2cc(OC)c([N+](=O)[O-])cc2C)cc1	63.6*	2.1	1.9	5.6	-5.4	53.5*
Cc1nn(-c2ccccc2)c2nc(C(Cl)(Cl)Cl)[nH]c(=O)c12	68.4*	-0.1	-1.3	6.8	-1.6	57.4*
CCC(c1nnnn1-c1ccc2c(c1)OCCO2)N1CCc2ccccc2C1 (configuration not stated)	0.8	0.2	.	.	.	.
CCOc1ccc(OCCC(=O)OCC(=O)NNC(=O)c2ccccc2)cc1	-1.1	0.0	.	15.8	-1.3	.
C#CCOCCOCCOCCNc1nc(N2CCN(C(=O)Cn3cc(CCO)nn3)CC2)nc(N2CCN(C(=O)[C@H](Cc3ccc(O)cc3)n3cc(CCO)nn3)CC2)n1	-1.9	0.2	-0.3	.	.	.
COc1cc(NC(=O)COc2cc(O)c3c(c2)OC(C)(C)CC3=O)cc(OC)c1OC	98.8*	2.7	-0.5	-10.5	1.5	98.3*
CCOC(=O)C1CCCN(S(=O)(=O)c2ccc(S(=O)(=O)N(CC)CC)cc2)C1 (configuration not stated)	96.7*	7.4*	1.4	-5.4	2.2	102.3*
FC(F)(F)c1cccc(CNC(=S)Nc2ccccc2)c1	82.1*	0.0	-0.7	0.2	-3.7	94.8*
CN(CC(=O)Nc1ccc(Cl)cc1)c1ccc(S(=O)(=O)N2CCCCC2)cc1[N+](=O)[O-]	82.4*	0.8	10.8*	-5.0	-9.2	66.6*
CCCCCc1ccc(-c2nnc(N)s2)cc1	-1.4	1.7	0.3	8.6	2.1	.
c1ccc(-c2nc(SCc3nc4ccccc4[nH]3)c3oc4ccccc4c3n2)cc1	50.4*	0.3	-3.1	3.1	2.5	85.1*
CC(=O)c1c(C)[nH]c(C(=O)Nc2nc(-c3ccccc3)c(C)s2)c1C	79.0*	-0.3	3.9	-1.3	-0.8	55.1*
C=CCn1c(O)c(N=NC(=S)Nc2ccc(OC)cc2)c2ccccc21	3.3	2.6	-14.8	9.6	-2.7	.
COC(=O)c1sc(NC(=S)NC(=O)c2cccc(Br)c2)nc1C	89.5*	0.0	-3.4	-4.6	12.1	49.2*
Cc1ccc2c(c1)CC1(CN2C)C(=O)OC2(CCCCC2)OC1=O	1.7	-0.1	2.6	-3.9	2.2	.
O=C(Nc1cccc2c1[nH]c1ccccc12)C(F)(F)F	98.6*	0.3	-11.3	-11.5	-4.5	86.6*
N#CC(C#N)=NNc1ccc(S(=O)(=O)N2CCCC2)cc1	99.1*	-0.4	7.4	1.7	-6.5	90.4*
CCCc1ccc2c(C(F)(F)F)cc(C(F)(F)F)cc2n1	0.3	0.3	.	.	.	.
Cc1cc(C)nc(SCC(=O)Nc2ccc(N3CCOCC3)c(Cl)c2)n1	60.8*	3.8	-7.5	-2.8	0.9	78.3*
Cc1cc(Cl)ccc1C(O)c1ncc(-c2ccc(F)cc2)[nH]1 (configuration not stated)	1.9	0.9	.	.	.	.
COc1cc(CCN(C(=O)c2cccc(S(C)(=O)=O)c2)C(CCc2ccccc2)c2nc3ccccc3[nH]2)cc(OC)c1 (configuration not stated)	0.2	0.0	.	.	.	.
CC(=O)c1ccccc1NC(=O)C1CCCN(C(=O)c2ccc(Cl)cc2)C1 (configuration not stated)	-0.9	0.1	-1.6	6.1	-2.0	.
COc1ccc(-c2noc(CCCCC(=O)N3CCN(c4cc(C)ccc4C)CC3)n2)cc1	97.0*	1.9	-1.0	-3.7	11.9	103.7*
SMILES	MPTP inh	aDG glyco act	GRIN3A LBD mod	proCasp3 act	procasp7 counter	Rh123 counter
COc1ccc(CCC(=O)OCC(=O)Nc2ccccc2OC(F)F)cc1OC	-1.9	-0.2	-2.8	2.0	7.5	.
Nc1cc(S(=O)(=O)Nc2ccc(Cl)cc2)ccc1N1CCOCC1	91.0*	1.0	1.2	-7.9	-20.8	55.1*
Nn1c(SCc2ccccn2)nncc1=O	0.0	-0.1	-0.5	-1.1	0.8	.
CCc1cc2c(NC(Cc3ccccc3)C(=O)O)nc(C)nc2s1 (configuration not stated)	1.5	-0.2	-1.6	6.2	-12.1	.
CC(NC1CCCC1)c1ccccc1 (configuration not stated)	0.4	-0.1	-2.0	5.9	-2.8	.
Cc1cc(C)cc(C(=O)N(NC(=O)Nc2ccc(Cl)cc2)C(C)(C)C)c1	97.2*	1.4	2.6	-4.5	13.6	98.5*
CCc1ccc(CN(C)C(=O)c2cc(COc3ccc(-n4cncn4)cc3)on2)cc1	58.7*	1.1	6.5	3.0	4.1	78.1*
COCCNC(=O)CSc1ccc(-c2nc3ccccc3[nH]2)cn1	3.6	0.1	-1.1	11.6	1.0	.
CN(C)CCC(c1ccccc1)c1ccccn1 (configuration not stated)	-2.0	-0.2	4.5	3.2	14.8	.
COc1ccc(NC(=O)CSc2nc3ccc(OC)cc3[nH]2)cc1	2.3	-0.1	-5.7	-1.4	7.7	.
C=CCn1c(CCNC(=O)c2cccs2)nnc1SCC(=O)c1ccc(Cl)cc1	-0.6	0.2	-12.7	7.8	10.8	.
O=C(CSCc1ccc(Cl)cc1)Nc1ccc(S(=O)(=O)N2CCCCCC2)cc1	53.4*	0.5	-5.6	2.8	4.4	80.0*
COC(=O)CCCC[C@@H]1O[C@H](CCc2ccccc2)CC2=C1C(=O)OC(C)(C)O2	-0.4	-0.1	.	.	.	.
CC1=C2C3OC(=O)C(C)C3CCC2(C)C=CC1=NO (configuration not stated)	-1.2	-0.1	2.0	.	.	.
Nc1cc(=O)[nH]c(SCC(=O)Nc2ccc(Br)cc2)n1	-5.9	0.0	-0.4	-1.5	8.1	.
O=C(O)c1ccc(N2CC3CC(C2)c2cccc(=O)n2C3)c(NC(=S)Nc2ccc(Br)cc2)c1 (configuration not stated)	89.2*	-0.1	0.5	-14.1	-22.3	93.0*
O=C(Nn1c(SCc2cccc([N+](=O)[O-])c2)nc2ccccc2c1=O)c1ccccc1	2.2	-0.2	1.3	-5.3	5.4	.
CC(OC(=O)c1cc(Br)ccc1O)C(=O)Nc1ccc(S(=O)(=O)N2CCCC2)cc1 (configuration not stated)	87.0*	0.3	10.5*	-2.9	7.9	90.7*
N#CC(c1ccc(Cl)cc1)c1ccc2c(C(F)(F)F)cc(C(F)(F)F)nc2n1 (configuration not stated)	87.2*	-0.9	-0.9	-3.3	-1.6	108.0*
CC(=O)Nc1ccc2ccccc2c1	-0.6	-0.2	-0.1	-3.4	6.3	.
O=C(NCCSCc1ccco1)Nc1cccc(Cl)c1	79.4*	0.4	-1.0	-3.1	2.2	79.1*
COc1ccc(NC(=O)COC(=O)CCc2ccc(S(=O)(=O)N3CCOCC3)cc2)cc1OC	-2.9	-0.1	1.7	8.2	5.8	.
CSCCC(NC(N)=O)C(=O)Nc1ccc(F)c(Cl)c1 (configuration not stated)	64.3*	-0.1	-0.1	6.0	5.9	80.2*

Bioassay records (PubChem)
